Experimental data published in ChEMBL document CHEMBL4196014, “Highly convergent synthesis and antiviral activity of (E)-but-2-enyl nucleoside phosphonoamidates” (Eur J Med Chem, 2018).
Active and inactive are the calls of the source. No cut-off for these calls is given here.

What was measured:
[1] = test system: Human betaherpesvirus 5; assay: Antiviral activity against Human cytomegalovirus AD169 infected in HEL cells assessed as reduction in viral cytopathic effect; format: functional, organism-based; details: Human betaherpesvirus 5, AD169, HEL
In short: (§1)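 Confluent cell monolayers were infected with 100 CCID50 of virus (1 CCID50 is the dose infecting 50% of cultures) with test compound at varying concentrations (100, 20, … μM). CPE was scored once it was complete in untreated infected controls.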

[2] = test system: Human betaherpesvirus 5; assay: Antiviral activity against Human cytomegalovirus Davis infected in HEL cells assessed as reduction in viral cytopathic effect; format: functional, organism-based; details: Human betaherpesvirus 5, Davis; in short: as §1
[3] = test system: Human alphaherpesvirus 3; assay: Antiviral activity against Varicella zoster virus Oka infected in HEL cells assessed as reduction in viral plaque formation; format: functional, organism-based; details: Human alphaherpesvirus 3, strain Oka vaccine
In short: (§2)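 Confluent cultures were inoculated with 20 PFU of virus with compound at varying concentrations (100, 20, … μM). Plaques were counted once plaque formation was complete in untreated infected controls.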

[4] = test system: Human alphaherpesvirus 3; assay: Antiviral activity against thymidine kinase deficient Varicella zoster virus 07/1 infected in HEL cells assessed as reduction in viral plaque formation; format: functional, organism-based; details: Human alphaherpesvirus 3, 07/1, HEL; in short: as §2
[5] = Cytotoxicity against HEL cells assessed as alteration of cell morphology by microscopic method; format: cell-based; details: human
In short: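 MCC is the lowest compound concentration giving a microscopically visible alteration of cell morphology.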

[6] = test system: HEL; assay: Cytostatic activity against HEL cells after 3 days by Coulter counting method; format: cell-based; details: human, 72 h
In short: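 HEL cells were seeded at 5 × 10^3 cells/well and grown for 24 h, then given medium with graded compound concentrations. After 3 days at 37 °C, cells were counted with a Coulter counter.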

[7] = Selectivity index, ratio of CC50 for HEL cells to EC50 for Varicella zoster virus Oka infected in HEL cells; format: toxicity, cell-based; details: human, read-out: Ratio CC50/EC50
In short: (§3)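 SI is CC50 divided by EC50. CC50 comes from the 3-day HEL Coulter-counter growth assay. EC50 comes from the VZV plaque-reduction assay (20 PFU inoculum).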

[8] = Selectivity index, ratio of CC50 for HEL cells to EC50 for thymidine kinase deficient Varicella zoster virus 07/1 infected in HEL cells; format: toxicity, cell-based; details: human, read-out: Ratio CC50/EC50; in short: as §3
[9] = test system: Human alphaherpesvirus 1; assay: Antiviral activity against Human simplex virus 1 KOS infected in HEL cells assessed as reduction in viral cytopathic effect; format: functional, organism-based; details: Human alphaherpesvirus 1, KOS; in short: as §1
[10] = test system: Human alphaherpesvirus 1; assay: Antiviral activity against thymidine kinase deficient acyclovir-resistant Human simplex virus 1 KOS infected in HEL cells assessed as reduction in viral cytopathic effect; format: functional, organism-based; details: Human alphaherpesvirus 1, KOS; in short: as §1
[11] = test system: Human alphaherpesvirus 2; assay: Antiviral activity against Human simplex virus 2 G infected in HEL cells assessed as reduction in viral cytopathic effect; format: functional, organism-based; details: Human alphaherpesvirus 2, strain G; in short: as §1
[12] = test system: Vaccinia virus; assay: Antiviral activity against Vaccinia virus infected in HEL cells assessed as reduction in viral cytopathic effect; format: functional, organism-based; details: Orthopoxvirus vaccinia; in short: as §1
[13] = test system: Human coronavirus 229E; assay: Antiviral activity against Human coronavirus 229E infected in HEL cells assessed as reduction in viral cytopathic effect; format: functional, organism-based; in short: as §1
[14] = test system: Human respirovirus 3; assay: Antiviral activity against Human parainfluenza virus 3 infected in African green monkey Vero cells assessed as reduction in viral cytopathic effect; format: functional, organism-based; in short: as §1
[15] = test system: Mammalian orthoreovirus 1; assay: Antiviral activity against Reovirus-1 infected in African green monkey Vero cells assessed as reduction in viral cytopathic effect; format: functional, organism-based; in short: as §1
[16] = test system: Sindbis virus; assay: Antiviral activity against Sindbis virus infected in African green monkey Vero cells assessed as reduction in viral cytopathic effect; format: functional, organism-based; in short: as §1
[17] = test system: Coxsackievirus B4; assay: Antiviral activity against Coxsackievirus B4 infected in African green monkey Vero cells assessed as reduction in viral cytopathic effect; format: functional, organism-based; in short: as §1
[18] = test system: Vesicular stomatitis virus; assay: Antiviral activity against Vesicular stomatitis virus infected in human HeLa cells assessed as reduction in viral cytopathic effect; format: functional, organism-based; in short: as §1
[19] = test system: Coxsackievirus B4; assay: Antiviral activity against Human coxsackievirus B4 infected in human HeLa cells assessed as reduction in viral cytopathic effect; format: functional, organism-based; in short: as §1
[20] = test system: Respiratory syncytial virus; assay: Antiviral activity against Respiratory syncytial virus infected in human HeLa cells assessed as reduction in viral cytopathic effect; format: functional, organism-based; in short: as §1
[21] = test system: Influenza A virus; assay: Antiviral activity against Influenza A virus (H1N1) infected in MDCK cells assessed as reduction in viral cytopathic effect; format: functional, organism-based
In short: (§4)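 Nearly confluent MDCK cultures were infected with 100 CCID50 of virus with compound at varying concentrations (100, 20, … μM). CPE was scored when complete in untreated infected controls.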

[22] = test system: Influenza A virus H3N2; assay: Antiviral activity against Influenza A virus H3N2 infected in MDCK cells assessed as reduction in viral cytopathic effect; format: functional, organism-based; in short: as §4
[23] = test system: Influenza B virus; assay: Antiviral activity against Influenza B virus infected in MDCK cells assessed as reduction in viral cytopathic effect; format: functional, organism-based; in short: as §4
[24] = test system: Human immunodeficiency virus 1; assay: Antiviral activity against Human immunodeficiency virus 1 LAV1 infected in primary human PBM cells after 6 days by reverse transcriptase activity-based assay; format: functional, organism-based

Work on `Cc1cn(C/C=C/CP(=O)(N[C@@H](C)C(=O)OC(C)C)Oc2ccccc2)c(=O)[nH]c1=O` (some centres undefined) yielded an EC50 [1] of 25.9 µM, an EC50 [2] of 13.5 µM and an EC50 [3] of 4.59 µM. It also gave an EC50 [4] of 1.03 µM, an MCC [5] of over 100 µM and a CC50 [6] of over 100 µM. The selectivity ratio [7] was over 22, the selectivity ratio [8] was over 97 and the EC50 [9] was over 100 µM. The EC50 [10] was over 100 µM, the EC50 [11] was over 100 µM and the EC50 [12] was over 100 µM. The EC50 [13] was over 100 µM, the Activity [14] was “inactive” and the Activity [15] was “inactive”. The Activity [16] was “inactive”, the Activity [17] was “inactive” and the Activity [18] was “inactive”. For the same compound, the Activity [19] was “inactive”, the Activity [20] was “inactive” and the Activity [21] was “inactive”. For the same compound, the Activity [22] was “inactive”, the Activity [23] was “inactive” and the Activity [24] was “inactive”.
